According to ChEMBL document CHEMBL1240369, “Antiviral efficacy of the novel compound BIT225 against HIV-1 release from human macrophages” (Antimicrob Agents Chemother, 2010):
The source made the active and inactive calls. The calls are words filed in the database; no cut-off is given here.

Molecular target: Protease (Human immunodeficiency virus 1) (UniProt Q9YQ12)
Experiment: Inhibition of HIV1 protease assessed as substrate cleavage by cell free assay
Method in brief: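 Cell-free fluorometric protease assay: compound (1–100 μM) was premixed with 2 μM quenched HIV-1 protease substrate 1. Background fluorescence (ex 340/em 490 nm) was read every 5 s for 5 min. HIV-1 protease was then added at 1.5% and cleavage followed for a further 5 min. LPV and EFV served as controls.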

Sequence of Protease (Human immunodeficiency virus 1) (Q9YQ12 as listed by the source): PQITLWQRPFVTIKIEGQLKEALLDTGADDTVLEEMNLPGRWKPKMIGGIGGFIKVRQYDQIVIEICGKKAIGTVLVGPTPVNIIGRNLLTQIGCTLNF

Row | Activity | SMILES
1 | inactive | O=C1Nc2ccc(Cl)cc2[C@@](C#CC2CC2)(C(F)(F)F)O1
2 | Active | Cc1cccc(C)c1OCC(=O)N[C@@H](Cc1ccccc1)[C@@H](O)C[C@H](Cc1ccccc1)NC(=O)[C@H](C(C)C)N1CCCNC1=O
